# bovine MsrA act: bovine MsrA enzyme activators, primary screen, biochemical, absorbance, HTS; activation, % at 10.6 µM; 360,000 tested, 0.3% active; Methionine sulfoxide reductase A (Bos taurus); purified bovine MsrA, absorbance read-out; in the data active = activation above about 7.5%;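 also: 0% = vehicle and 100% = reference activator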
# GalR3 antag: GalR3 antagonists in HEK293 cells, primary screen, cell-based, fluorescence readout. Galanin receptor type 3 (Homo sapiens), O60755. HEK293 GalR3-CNG cAMP membrane potential fluorescence; galR3 body fused to GalR1 C-terminus. inhibition, % at 3 µM. 360,000 tested, 0.44% active. AID 651719, 2012;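 active = inhibition above the screen-wide average plus 3 SD, cut at about 13% in these data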;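 also: forskolin and galanin both at EC90 stimulate the cells; cAMP rise reported by CNG channel membrane potential dye signal; 0% = forskolin plus galanin with DMSO and 100% = forskolin alone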
# Target sequence (O60755 1-299 limits assumed): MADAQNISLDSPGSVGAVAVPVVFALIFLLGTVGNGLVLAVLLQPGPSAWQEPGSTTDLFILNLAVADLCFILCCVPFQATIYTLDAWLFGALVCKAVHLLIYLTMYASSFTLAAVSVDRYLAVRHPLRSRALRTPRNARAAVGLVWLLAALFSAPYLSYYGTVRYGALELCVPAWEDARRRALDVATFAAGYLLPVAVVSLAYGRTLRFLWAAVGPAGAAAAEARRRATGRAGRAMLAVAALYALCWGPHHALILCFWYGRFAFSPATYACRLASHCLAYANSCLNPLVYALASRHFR
# NR2E3 ag-1: NR2E3 agonists in two-hybrid cells, primary screen, cell-based, luminescence, CHO-S, Gal4-NCOR/VP16-NR2E3; Photoreceptor-specific nuclear receptor (Homo sapiens), Q9Y5X4; luciferase; inhibition of corepressor binding, % at 3.98 µM; 360,000 tested, 0.35% active; AID 602229, 2012;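 active = inhibition above the mean of all tested compounds plus 3 SD, cut at about 70% in these data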;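 also: 0% = DMSO with NR2E3 transfected cells and 100% = cells lacking NR2E3 construct; higher means lower luciferase signal from less NR2E3 corepressor binding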
# Target sequence (Q9Y5X4 whole entry, looked up, the tested form may be a part): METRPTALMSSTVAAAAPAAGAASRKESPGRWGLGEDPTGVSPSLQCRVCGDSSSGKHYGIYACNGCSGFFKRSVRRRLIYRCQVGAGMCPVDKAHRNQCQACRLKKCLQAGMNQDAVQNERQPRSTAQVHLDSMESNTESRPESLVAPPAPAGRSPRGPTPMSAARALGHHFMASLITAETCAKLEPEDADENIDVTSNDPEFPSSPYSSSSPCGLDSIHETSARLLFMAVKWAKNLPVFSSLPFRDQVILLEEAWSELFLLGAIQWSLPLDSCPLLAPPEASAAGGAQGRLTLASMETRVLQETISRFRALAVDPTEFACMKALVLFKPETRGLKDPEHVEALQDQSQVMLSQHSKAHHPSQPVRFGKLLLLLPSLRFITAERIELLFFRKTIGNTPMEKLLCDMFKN
# NadD inh: inhibitors of S. aureus NadD, primary screen, biochemical, colorimetric, uHTS; Nicotinate-nucleotide adenylyltransferase NadD (Staphylococcus aureus N315); purified NadD enzyme, colorimetric absorbance read-out; inhibition, % at 20 µM; 360,000 tested, 0.78% active; in the data active = inhibition above about 26%
# MsrA inh: bovine MsrA enzyme inhibitors, primary screen, biochemical, absorbance, HTS | purified bovine MsrA, absorbance read-out | inhibition, % at 15.5 µM | 360,000 tested, 0.75% active | AID 651718, 2012; in the data active = inhibition above about 4.5%;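 also: 0% = vehicle wells with enzyme and 100% = reference inhibitor wells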
# NR2E3 ag-2: inhibitors of NR2E3-RetCOR corepressor binding, primary screen, NR2E3 agonist project, biochemical, TR-FRET, GST-NR2E3, biotin-RetCOR. AID 2300, 2010. Photoreceptor-specific nuclear receptor (Homo sapiens), Q9Y5X4. inhibition of corepressor binding, % at 4.78 µM. 320,000 tested, 0.12% active. 1536-well;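 active = percent inhibition above the cutoff of mean plus 3 SD of all tested compounds, set per screening campaign, cut at about 20% in these data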;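 also: 0% = DMSO wells and 100% = biotin wells as full block of FRET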
#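 Test system: GST-NR2E3 and biotin-RetCOR proteins | Quantity: 1.35 nM GST-tagged NR2E3 final | Medium: Tris pH 7.5 | Also added: 7 nM biotin-RetCOR | Dosing: Compound at 4.8 µM, single dose | Timing: 5 h at 4 °C | Detection: Time-resolved FRET | Read-out basis: Percent inhibition | Benchmarks: Biotin wells as high control, 0.6% DMSO wells as low control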
# NR2E3 ag conf: NR2E3 agonist confirmation in cells, cell-based, luminescence, CHO-S two-hybrid; shares compounds with NR2E3 ag-1; CHO-S mammalian two-hybrid NR2E3-NCOR, luciferase luminescence; inhibition, % at 3.98 µM; 2,300 tested, 51% active; AID 624378, 2012;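 active = average inhibition above a cutoff equal to the mean inhibition of all tested compounds plus one SD, cut at about 70% in these data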;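 also: 0% = DMSO in NR2E3 cells and 100% = DMSO in cells lacking NR2E3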
# GAL4-VP16 luc: GAL4-VP16 reporter modulators, confirmation, counter-screen for NR2E3 agonist project, cell-based, luminescence, CHO-S, high throughput | shares compounds with NR2E3 ag-1 | CHO-S GAL4-VP16 luciferase reporter | inhibition, % at 3.98 µM | 2,300 tested, 29% active;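 active = mean inhibition above a cutoff equal to the average over all tested compounds plus one standard deviation, cut at about 70% in these data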;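 also: luciferase from a UAS reporter driven by GAL4-VP16 transactivation; 0% = DMSO with VP16-transfected cells and 100% = DMSO with cells lacking VP16; higher means less reporter light so more repression of VP16 activity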
# * marks the source's active call; other numbers are inactive results; nt = not tested or not shown. An excerpt weighted towards active compounds, which were near 2.5% of everything screened.
SMILES,bovine MsrA act,GalR3 antag,NR2E3 ag-1,NadD inh,MsrA inh,NR2E3 ag-2,NR2E3 ag conf,GAL4-VP16 luc
Cc1ccc(Sc2cc(C)nc(-c3ccccn3)n2)cc1,0.6,-1.4,85.8*,5.8,-1.2,-2.1,-6.4,-23.9
COC(=O)c1cc(C#N)c(Oc2cccc(C)c2C)nc1C,-4.7,-2.0,0.2,-3.0,-1.0,-2.4,nt,nt
COC(=O)Cn1ncc2c3ccccc3n(C)c2c1=O,-0.4,2.4,-38.9,-2.0,0.5,1.8,nt,nt
CC(C)(C)C(=O)N1N=C(c2ccc(NS(C)(=O)=O)cc2)CC1c1cccs1 (stereo unspecified),-9.0,-3.8,5.8,-8.1,0.7,-0.1,nt,nt
COc1cc(OC)c(C(=O)Nc2cc(S(=O)(=O)N3CCOCC3)ccc2N2CCN(C)CC2)cc1OC,-1.3,-1.3,18.5,0.0,1.8,nt,nt,nt
Cc1c(C#N)c2ncn(CCCN(C)C)c(=O)c2n1-c1ccccc1,-0.1,-4.3,89.5*,0.6,-0.6,1.6,-9.0,-10.4
c1ccc(CNc2ncnc3c2oc2ccccc23)nc1,-1.2,-3.7,-52.1,4.0,-0.1,1.6,nt,nt
Cc1ccc(-c2nc(CS(=O)CC(=O)N3CCN(c4ccc(F)cc4)CC3)c(C)o2)cc1 (stereo unspecified),0.8,-8.5,53.2,7.1,0.9,2.7,28.9,40.4
CC(=O)c1c(N2CCCC2)nc(=S)n(-c2ccccc2)c1C,4.2,1.6,0.1,-1.4,-0.3,4.9,nt,nt
NC(=O)c1cc(Cl)ccc1OCC(=O)Nc1ccc2c(c1)OCO2,-1.0,-4.6,-92.3,7.2,1.2,-0.2,nt,nt
COc1ccc2oc(C(=O)OCC(=O)N3CCN(S(=O)(=O)c4ccc(C)cc4)CC3)c(C)c2c1,-2.8,-1.4,70.2*,11.5,1.0,2.8,85.8*,72.3*
COC(=O)CCC(=O)Nc1ccccc1C(=O)Nc1ccccc1,0.8,1.0,4.8,-0.8,0.0,4.4,nt,nt
CC(NC(=O)C1CCC(C(=O)NC(C)c2ccccc2)CC1)c1ccccc1 (stereo unspecified),-10.1,-2.6,-17.7,-1.4,-0.9,1.3,nt,nt
Cc1cccc(NC(=O)CSc2nnc(-c3ccco3)c(-c3ccco3)n2)c1C,-12.7,nt,-21.5,16.8,nt,-1.6,nt,nt
CCC(C)c1ccc(OCC(=O)Nc2ccc3[nH]c(=O)[nH]c3c2)cc1 (stereo unspecified),-3.6,-11.1,-23.2,8.7,0.1,1.7,nt,nt
COc1ccc(C[C@@H]2OC3(C=CC(=O)C=C3)O[C@H]2Cc2ccc(OC)cc2)cc1,-1.5,nt,96.6*,-6.8,nt,nt,96.4*,53.8
CCOC(=O)c1sc(N)c(C(=O)OC)c1C,-4.4,-2.2,-21.9,-1.3,1.0,2.1,nt,nt
COc1ccc(/C=C/C2=NN(Cc3ccccc3)C(=O)CC2)cc1,-5.0,-3.0,-28.1,-3.0,2.7,-1.2,nt,nt
Cc1ccc(S(=O)(=O)c2ccc([N+](=O)[O-])o2)cc1,4.0,9.0,65.9,-2.1,0.7,nt,92.2*,12.8
CC1CC(C)C(=NNC(N)=O)C(C(O)CC2CCC(=O)NC2=O)C1 (stereo unspecified),-3.6,0.4,101.6*,-2.5,0.2,nt,84.7*,35.0
Cc1ccc(C(=O)CCC(=O)N2CCN(c3ccccc3O)CC2)cc1,-2.0,-1.8,48.8,2.6,1.1,1.0,36.0,3.2
Cc1cccc(OCCn2nc(C(=O)O)c3ccccc3c2=O)c1,-2.8,4.8,-10.9,-5.9,0.9,1.3,nt,nt
CCCc1nc2c(=O)n(C)c(=O)nc-2n(C)n1,2.4,-3.5,104.5*,-1.2,1.2,nt,100.6*,85.5*
C=CCSc1nc2ccccc2n1C(=O)/C=C/c1cc(OC)c(OC)c(OC)c1,-6.0,-4.5,57.3,-7.6,0.4,0.7,69.1,-0.6
COC(=O)Cn1c(=NC(=O)c2ccc(S(=O)(=O)N3CCc4ccccc4C3)cc2)sc2cc(OC)ccc21,-2.2,3.0,-9.1,12.2,-0.5,2.9,nt,nt
SMILES,bovine MsrA act,GalR3 antag,NR2E3 ag-1,NadD inh,MsrA inh,NR2E3 ag-2,NR2E3 ag conf,GAL4-VP16 luc
CSc1cccc(NS(=O)(=O)c2ccc3c(c2)CCN3C(C)=O)c1,-1.4,-11.4,72.3*,-7.0,0.6,-0.2,84.5*,77.2*
CCOC(=O)c1c(C)[nH]c(C(=O)C(C)OC(=O)c2cccc(OCc3c(C)noc3C)c2)c1C (stereo unspecified),-8.3,0.5,76.4*,-8.0,1.6,-2.5,83.1*,64.4
O=C(N/N=C/c1ccc(O)c(O)c1)c1cccc(S(=O)(=O)N2CCCC2)c1,-11.4,-1.4,-15.9,-3.4,3.3,0.8,nt,nt
O=C1c2cc([N+](=O)[O-])ccc2-c2cc(Br)c(N=C(NO)C(F)(F)F)cc21,1.4,-2.9,100.8*,13.2,0.2,nt,97.3*,61.2
COc1ccc(CCNc2nc(C)nc3c2oc2ccccc23)cc1OC,-3.8,-2.6,73.1*,-4.6,1.4,0.9,90.2*,73.1*
Cc1ccc(S(=O)(=O)N2[C@@H](c3ccc(C(C)(C)C)cc3)C(C(=O)O)=CC[C@H]2c2ccc(Cl)cc2)cc1,-1.6,-7.8,99.1*,25.5,0.6,nt,98.7*,66.1
CC1CCC(NC(=O)c2ccc(CNc3c(NC4CCCCC4)c(=O)c3=O)cc2)CC1 (stereo unspecified),-6.8,-4.6,-18.8,15.4,-0.2,3.7,nt,nt
CCOc1ccc(-c2nc(S(=O)(=O)c3ccccc3)c(NCc3cccnc3)o2)cc1,-2.9,4.1,-1.2,10.0,0.1,-1.1,nt,nt
COc1ccc(OC)c(S(=O)(=O)Nc2ccc(Oc3ccccc3)cc2)c1,0.4,-6.8,64.7,-11.6,1.0,3.0,80.4*,57.0
Cc1ccc([C@@H]2C[C@H]3[C@@H](CN2S(=O)(=O)c2ccc(Cl)cc2)C(=O)C[C@@H](c2ccccc2)N3S(=O)(=O)c2ccc(C)cc2)cc1,-2.0,-4.7,-9.3,22.7,-0.9,nt,nt,nt
COc1ccc(NC(=O)COc2cccc3c2OC(C)(C)C3)c(OC)c1,-1.6,-4.5,23.6,-2.1,-0.2,nt,nt,nt

# High-throughput results (PubChem BioAssay)
